Experimental data as given in PMC8968902 (Haematologica, 2021).

Legend:
[1] = reported half-lives; cited from earlier work
CCL3 [2] = conditions: BTKi-naïve patients; cited from earlier work
CCL4 [3] = conditions: BTKi-naïve patients; cited from earlier work
TNFa [4] = conditions: BTKi-naïve patients; cited from earlier work
TNFa [5] = assay: Serum cytokine levels by ELISA in CLL patients; type: in vivo, human; conditions: after one cycle, 246, 328 and 410 mg dose levels
CCL4 [6] = assay: Serum cytokine levels by ELISA in CLL patients; type: in vivo, human; conditions: after one cycle, 246, 328 and 410 mg dose levels
[7] = Phase Ib dose-escalation study: safety and tolerability in patients; type: in vivo, human
[8] = tested on: relapsed/refractory CLL or other B-cell malignancies; assay: Phase Ib dose-escalation study: clinical activity; type: in vivo, human
[9] = Pharmacokinetics in patients; type: in vivo, human; conditions: 38 patients, 20.5-410 mg BID
Outline: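 Phase Ib, patients with relapsed/refractory CLL or other B-cell malignancies; test compound given orally as capsules twice daily at seven escalating dose levels, 20.5 mg/dose up to 410 mg BID. Pharmacokinetic data from 38 patients across the ~12 hour dosing interval; trough concentrations taken on cycle 1 day 8.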

BTK WT = BTK WT (Homo sapiens, UniProt Q06187); assay: In vitro cellular assay, BTK residence time, BTK WT; type: cell-based; conditions: read-out: BTK residence time
CCL3 [10] = assay: Serum cytokine levels by ELISA in CLL patients; type: in vivo, human; conditions: after one cycle, 246, 328 and 410 mg dose levels
Protein binding = type: in vitro ADME

BTK WT, sequence (Q06187 whole entry): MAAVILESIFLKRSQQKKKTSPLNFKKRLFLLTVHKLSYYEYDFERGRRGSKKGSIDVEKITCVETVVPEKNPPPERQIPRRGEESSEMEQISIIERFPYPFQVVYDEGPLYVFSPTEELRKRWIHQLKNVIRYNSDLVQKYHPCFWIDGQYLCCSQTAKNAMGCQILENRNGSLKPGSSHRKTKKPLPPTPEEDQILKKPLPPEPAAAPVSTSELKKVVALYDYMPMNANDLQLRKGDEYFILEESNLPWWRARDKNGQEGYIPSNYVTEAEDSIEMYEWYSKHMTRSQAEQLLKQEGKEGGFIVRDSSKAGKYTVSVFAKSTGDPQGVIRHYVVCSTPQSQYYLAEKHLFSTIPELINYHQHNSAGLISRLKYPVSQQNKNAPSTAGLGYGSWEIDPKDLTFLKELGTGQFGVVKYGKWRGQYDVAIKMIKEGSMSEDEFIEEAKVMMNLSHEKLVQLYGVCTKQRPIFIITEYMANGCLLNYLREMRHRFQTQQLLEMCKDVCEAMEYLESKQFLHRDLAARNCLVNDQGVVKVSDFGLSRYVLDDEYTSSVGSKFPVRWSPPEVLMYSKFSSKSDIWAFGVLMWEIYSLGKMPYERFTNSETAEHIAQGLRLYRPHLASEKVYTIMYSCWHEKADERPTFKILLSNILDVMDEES

O=C(c1ccc(Oc2ccccc2)cc1Cl)c1c[nH]c2ncnc(N[C@@H]3CC[C@@H](CO)OC3)c12 [ARQ 531]
Half-life [1]: ~55 h

C=CC(=O)N1CCC[C@@H](n2nc(-c3ccc(Oc4ccccc4)cc3)c3c(N)ncnc32)C1 [Ibrutinib, ibrutinib]
Median decrease in CCL3 (CCL3 [2]): ≥ 80% | Median decrease in CCL4 (CCL4 [3]): ≥ 80% | Median decrease in TNFa (TNFa [4]): ≥ 80%

COc1ccc(F)cc1C(=O)NCc1ccc(-c2nn([C@@H](C)C(F)(F)F)c(N)c2C(N)=O)cc1 [Pirtobrutinib, pirtobrutinib]
Half-life [1]: approximately 20 hours

NC(=O)[C@H]1CCN(c2ncnc(N)c2F)C[C@@H]1N1CCC[C@@H](Nc2cc(Cl)cc(C(F)(F)F)c2)C1=O [Vecabrutinib, vecabrutinib]
Mean reduction in serum TNFa (TNFa [5]): 24-57% | Mean reduction in serum CCL4 (CCL4 [6]): 33-59% | Grade ≥3 AE at the two highest dose levels ([7]; 328 and 410 mg BID): no grade ≥3 AE observed | AE considered treatment-related by the investigator: anemia ([7]; all patients): 10% | AE considered treatment-related by the investigator: fatigue ([7]; all patients): 10% | Grade ≥3 AE: anemia ([7]; all patients): 23% | Grade ≥3 AE: thrombocytopenia ([7]; all patients): 10% | Patients with one or more serious AE (SAE) ([7]; all patients): seven | Treatment-emergent AE: anemia ([7]; all patients): 31% | Treatment-emergent AE: dyspnea ([7]; all patients): 21% | Treatment-emergent AE: fatigue ([7]; all patients): 21% | Treatment-emergent AE: headache ([7]; all patients): 21% | Treatment-emergent AE: nausea ([7]; all patients): 21% | Maximum-tolerated dose ([7]; doses 20.5-410 mg BID): not reached | Cardiac events or clinically significant electrocardiogram findings ([7]; human, in vivo): no cardiac events or clinically significant electrocardiogram findings | Dose-dependent toxicity ([7]; human, in vivo): No obvious pattern of dose-dependent toxicity | SAE related to study treatment per the investigator ([7]; human, in vivo): No SAE were considered related to study treatment | SAE: hematuria ([7]; human, in vivo): 1 patient | SAE: intestinal perforation ([7]; human, in vivo): 1 patient | SAE: lymphocytosis ([7]; human, in vivo): 1 patient | Dose up to which well-tolerated ([7]; oral capsules, highest dose studied): 410 mg BID | Best response of stable disease (SD), patients ([8]; 11 CLL, 1 MCL, 1 marginal zone lymphoma): 13 patients | Patients with PR or SD who received vecabrutinib for ≥6 months ([8]; of 14 patients with PR or SD): Eight | Median time on study treatment ([8]; patients with PR or SD): 28.5 weeks | Dose proportionality of exposure and median steady-state Ctrough [9]: approximately dose-proportional | residence time (BTK WT): 15 min | Mean reduction in serum CCL3 (CCL3 [10]): 34-62% | Protein bound (Protein binding): 98.7%
